Data taken from ChEMBL document CHEMBL3612027, “Substrate-guided optimization of the syringolins yields potent proteasome inhibitors with activity against leukemia cell lines” (Bioorg Med Chem, 2015).

Columns and labels:
Format in all cases: functional
CAKI-1 = test: Cytotoxicity against human Caki1 cells assessed as cell growth at 10 uM after 48 hrs relative to control; settings: CAKI-1, 48 h, read-out: Activity
Summary of the method: (§1)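 Run at the National Cancer Institute as a single-dose screen across its 60-cell-line cancer panel. Compound was tested at 10 micromolar, and growth was expressed as a percentage of negative-control cultures.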

NCI/ADR-RES = test: Cytotoxicity against human NCI/ADR-RES cells assessed as cell growth at 10 uM after 48 hrs relative to control; settings: read-out: Activity; summary of the method: as §1
OVCAR-3 = test: Cytotoxicity against human OVCAR3 cells assessed as cell growth at 10 uM after 48 hrs relative to control; settings: OVCAR-3, 48 h, read-out: Activity; summary of the method: as §1
TK-10 = test: Cytotoxicity against human TK10 cells assessed as cell growth at 10 uM after 48 hrs relative to control; settings: TK-10, 48 h, read-out: Activity
Summary of the method: (§2)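 Submitted to the National Cancer Institute for a single-dose screen at 10 micromolar against 60 cancer cell lines. Growth is expressed relative to negative-control cultures.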

HL-60 = test: Cytotoxicity against human HL60 cells after 48 hrs; settings: HL-60, 48 h
MCF7 = test: Cytotoxicity against human MCF7 cells assessed as cell growth at 10 uM after 48 hrs relative to control; settings: MCF7, 48 h, read-out: Activity; summary of the method: as §1
MDA-MB-231 = test: Cytotoxicity against human MDA-MB-231 cells assessed as cell growth at 10 uM after 48 hrs relative to control; settings: MDA-MB-231, 48 h, read-out: Activity; summary of the method: as §1
HCT-15 = test: Cytotoxicity against human HCT15 cells assessed as cell growth at 10 uM after 48 hrs relative to control; settings: HCT-15, 48 h, read-out: Activity; summary of the method: as §1
OVCAR-5 = test: Cytotoxicity against human OVCAR5 cells assessed as cell growth at 10 uM after 48 hrs relative to control; settings: OVCAR-5, 48 h, read-out: Activity; summary of the method: as §1
BT-549 = test: Cytotoxicity against human BT549 cells assessed as cell growth at 10 uM after 48 hrs relative to control; settings: BT-549, 48 h, read-out: Activity; summary of the method: as §1
A549 = test: Cytotoxicity against human A549 cells assessed as cell growth at 10 uM after 48 hrs relative to control; settings: A549, 48 h, read-out: Activity; summary of the method: as §1
SNB-19 = test: Cytotoxicity against human SNB19 cells assessed as cell growth at 10 uM after 48 hrs relative to control; settings: SNB-19, 48 h, read-out: Activity; summary of the method: as §2
Malme-3M = test: Cytotoxicity against human MALME-3M cells assessed as cell growth at 10 uM after 48 hrs relative to control; settings: read-out: Activity; summary of the method: as §1
HCT-116 = test: Cytotoxicity against human HCT116 cells assessed as cell growth at 10 uM after 48 hrs relative to control; settings: HCT-116, 48 h, read-out: Activity; summary of the method: as §1
NCI-H23 = test: Cytotoxicity against human NCI-H23 cells assessed as cell growth at 10 uM after 48 hrs relative to control; settings: NCI-H23, 48 h, read-out: Activity; summary of the method: as §1
MDA-MB-468 = test: Cytotoxicity against human MDA-MB-468 cells assessed as cell growth at 10 uM after 48 hrs relative to control; settings: MDA-MB-468, 48 h, read-out: Activity; summary of the method: as §1
DU-145 = test: Cytotoxicity against human DU145 cells assessed as cell growth at 10 uM after 48 hrs relative to control; settings: DU-145, 48 h, read-out: Activity; summary of the method: as §1
T47D = test: Cytotoxicity against human T47D cells assessed as cell growth at 10 uM after 48 hrs relative to control; settings: read-out: Activity; summary of the method: as §2
IGROV-1 = test: Cytotoxicity against human IGROV1 cells assessed as cell growth at 10 uM after 48 hrs relative to control; settings: IGROV-1, 48 h, read-out: Activity; summary of the method: as §1
NCI-H460 = test: Cytotoxicity against human NCI-H460 cells assessed as cell growth at 10 uM after 48 hrs relative to control; settings: NCI-H460, 48 h, read-out: Activity; summary of the method: as §1
M14 = test: Cytotoxicity against human M14 cells assessed as cell growth at 10 uM after 48 hrs relative to control; settings: M14, 48 h, read-out: Activity; summary of the method: as §1
RPMI-8226 = test: Cytotoxicity against human RPMI8226 cells assessed as cell growth at 10 uM after 48 hrs relative to control; settings: RPMI-8226, 48 h, read-out: Activity; summary of the method: as §1
PC-3 = test: Cytotoxicity against human PC3 cells assessed as cell growth at 10 uM after 48 hrs relative to control; settings: PC-3, 48 h, read-out: Activity; summary of the method: as §1
UO-31 = test: Cytotoxicity against human UO31 cells assessed as cell growth at 10 uM after 48 hrs relative to control; settings: UO-31, 48 h, read-out: Activity; summary of the method: as §2
HL-60(TB) = test: Cytotoxicity against human HL-60(TB) cells assessed as cell growth at 10 uM after 48 hrs relative to control; settings: HL-60, 48 h, read-out: Activity
Summary of the method: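 Run at the NCI as a single-dose screen: each compound at 10 micromolar across the 60-cancer-cell-line panel. Growth of each cell line in compound-containing media was expressed relative to negative-control cultures.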

K562 [1] = test: Cytotoxicity against human K562 cells after 48 hrs; settings: K562, 48 h
SK-OV-3 = test: Cytotoxicity against human SKOV3 cells assessed as cell growth at 10 uM after 48 hrs relative to control; settings: SK-OV-3, 48 h, read-out: Activity; summary of the method: as §1
[2] = Cytotoxicity against human Hs578T cells assessed as cell growth at 10 uM after 48 hrs relative to control; settings: Hs-578T, read-out: Activity; summary of the method: as §1
K562 [3] = test: Cytotoxicity against human K562 cells assessed as cell growth at 10 uM after 48 hrs relative to control; settings: K562, 48 h, read-out: Activity; summary of the method: as §1
ACHN = test: Cytotoxicity against human ACHN cells assessed as cell growth at 10 uM after 48 hrs relative to control; settings: read-out: Activity; summary of the method: as §1
U-251 = test: Cytotoxicity against human U251 cells assessed as cell growth at 10 uM after 48 hrs relative to control; settings: U-251, 48 h, read-out: Activity; summary of the method: as §2
[4] = Cytotoxicity against human RPMI-8226 cells after 48 hrs; settings: RPMI-8226, 48 h
SF-295 = test: Cytotoxicity against human SF295 cells assessed as cell growth at 10 uM after 48 hrs relative to control; settings: SF-295, 48 h, read-out: Activity; summary of the method: as §1
SN12C = test: Cytotoxicity against human SN12C cells assessed as cell growth at 10 uM after 48 hrs relative to control; settings: read-out: Activity; summary of the method: as §2
HCC 2998 = test: Cytotoxicity against human HCC2998 cells assessed as cell growth at 10 uM after 48 hrs relative to control; settings: HCC 2998, 48 h, read-out: Activity; summary of the method: as §1
SF-539 = test: Cytotoxicity against human SF539 cells assessed as cell growth at 10 uM after 48 hrs relative to control; settings: SF-539, 48 h, read-out: Activity; summary of the method: as §1
UACC-62 = test: Cytotoxicity against human UACC62 cells assessed as cell growth at 10 uM after 48 hrs relative to control; settings: UACC-62, 48 h, read-out: Activity; summary of the method: as §2

Structure (SMILES)	growth at 10 µM (CAKI-1)	growth at 10 µM (NCI/ADR-RES)	growth at 10 µM (OVCAR-3)	growth at 10 µM (TK-10)	growth at 10 µM (MCF7)	growth at 10 µM (MDA-MB-231)	growth at 10 µM (HCT-15)	growth at 10 µM (OVCAR-5)	growth at 10 µM (BT-549)	growth at 10 µM (A549)	growth at 10 µM (SNB-19)	growth at 10 µM (Malme-3M)	growth at 10 µM (HCT-116)	growth at 10 µM (NCI-H23)	growth at 10 µM (DU-145)	growth at 10 µM (T47D)	growth at 10 µM (IGROV-1)	growth at 10 µM (NCI-H460)	growth at 10 µM (M14)	growth at 10 µM (RPMI-8226)	further results
COC(=O)[C@@H](NC(=O)N[C@@H](Cc1ccccc1)C(=O)N[C@H]1CCCCNC(=O)/C=C/[C@H](Cc2ccccc2)NC1=O)C(C)C	106%	98.8%	-36.7%	75%	37.4%	23.2%	101%	87%	3.25%	68.6%	39.8%	-0.39%	11.6%	44.8%	46.1%	8.25%	30.6%	35.6%	53.9%	7.17%	GI50 (HL-60): 4.34 µM; growth at 10 µM (MDA-MB-468): 0.26%; growth at 10 µM (PC-3): 73.2%; growth at 10 µM (UO-31): 89.6%; growth at 10 µM (HL-60(TB)): 20.9%; GI50 (K562 [1]): 14.6 µM; growth at 10 µM (SK-OV-3): 61.1%; growth at 10 µM [2]: 24.9%; growth at 10 µM (K562 [3]): 34.7%; growth at 10 µM (ACHN): 91.4%; growth at 10 µM (U-251): 17.8%; GI50 [4]: 2.72 µM; growth at 10 µM (SF-295): 51.3%; growth at 10 µM (SN12C): 29.5%; growth at 10 µM (HCC 2998): 5.56%; growth at 10 µM (SF-539): -22.2%; growth at 10 µM (UACC-62): 9.78%
COC(=O)[C@@H](NC(=O)N[C@@H](Cc1ccccc1)C(=O)N[C@H]1CCCCNC(=O)/C=C/[C@H](C(C)C)NC1=O)C(C)C	98.3%	105%	1.28%	93.6%	43.8%	60.8%	94.2%	104%	29.6%	77.4%	48.8%	77%	26.5%	44.1%	53.1%	-3.59%	45.1%	59.6%	86.6%	23.1%	growth at 10 µM (MDA-MB-468): 31.2%; growth at 10 µM (PC-3): 75%; growth at 10 µM (UO-31): 94.7%; growth at 10 µM (HL-60(TB)): 62.5%; growth at 10 µM (SK-OV-3): 101%; growth at 10 µM [2]: 40.9%; growth at 10 µM (K562 [3]): 47.2%; growth at 10 µM (ACHN): 102%; growth at 10 µM (U-251): 17.4%; growth at 10 µM (SF-295): 101%; growth at 10 µM (SN12C): 75.6%; growth at 10 µM (HCC 2998): 52.8%; growth at 10 µM (SF-539): 5.04%; growth at 10 µM (UACC-62): 29%
COC(=O)[C@@H](NC(=O)N[C@H](C(=O)N[C@H]1CCCCNC(=O)/C=C/[C@H](Cc2c[nH]c3ccccc23)NC1=O)C(C)C)C(C)C	98.8%	98.4%	-42.9%	94.1%	48.5%	39%	109%	61.1%	8.05%	77.5%	41.7%	47.9%	37.4%	38.2%	52%	-9.26%	24.7%	45.5%	86.7%	19%	growth at 10 µM (PC-3): 76.3%; growth at 10 µM (UO-31): 94.3%; growth at 10 µM (HL-60(TB)): 17.6%; growth at 10 µM (SK-OV-3): 15.4%; growth at 10 µM [2]: 9.21%; growth at 10 µM (K562 [3]): 52%; growth at 10 µM (ACHN): 90.8%; growth at 10 µM (U-251): 27.4%; growth at 10 µM (SF-295): 85.4%; growth at 10 µM (SN12C): 2.96%; growth at 10 µM (HCC 2998): 44.2%; growth at 10 µM (SF-539): -14.4%; growth at 10 µM (UACC-62): 60.7%
